Rows were chosen to be rich in hits. Some 3.4% of all compounds tested hit in one or more screens of this group.
ANO1 block: mouse TMEM16A channel inhibition, primary screen; 310,000 compounds, 1.2% hits; Q8BHY3; normalized B-score (activity score, 25-100; higher = stronger inhibition) at 10 µM; AID 588511; HEK293 TMEM16A/YFP iodide influx fluorescence, ionomycin;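 active means ratio plate-corrected score three or more library SD toward inhibition, starting fluorescence score within five deviations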;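 further: score derived from kinetic fluorescence span divided by baseline fluorescence per well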
m5-HT2A agonist: agonists of mouse serotonin 5-HT2A receptor (HTR2A) | P35363 | CHO-K1 mHTR2A beta-arrestin complementation, luminescence; percent of 30 µM serotonin response | activation, % at 7.6 µM | 360,000 compounds, 0.66% hits | AID 624169;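 active means activation above a run cutoff, the mean activation of all tested compounds plus 3 SD, cut at about 14% in these data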;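 further: 0% = plate median of compound wells and 100% = 30 µM serotonin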
beta cell repl: MIN6 beta-cell proliferation induction; 330,000 compounds, 0.29% hits; proliferation, % at 10 µM; AID 2380; MIN6 cells proliferation, ATPlite luminescence, 48 h; cells starved in 0.2% serum; 100% = growth in 10% serum;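 active means compounds whose signal lies at least 3.5 SD above the mean of all wells on their plate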;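 further: 0% = DMSO-treated cells in low-serum medium and 100% = 10% serum control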
MC4R barr agon: agonists of human melanocortin 4 receptor (MC4R) beta-arrestin | U2OS MC4R beta-arrestin complementation, luminescence; percent of melanotan II response, DMSO zero | activation, % at 8.9 µM | 360,000 compounds, 0.98% hits | AID 540308;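 active means activation above a per-plate cutoff, the mean activation of sample wells on that plate plus 3 SD, cut at about 8% in these data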
MC4R antagonist: human MC4R antagonism in cAMP assay; inhibition, % at 6.5 µM; MC4R-expressing cells, MTII-stimulated cAMP, LANCE TR-FRET; 360,000 compounds, 0.48% hits; AID 540295;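 active means inhibition above its plate's cutoff, the mean of tested wells on that plate plus 3 SD, cut at about 29% in these data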;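 further: 0% = Melanotan II alone and 100% = Melanotan II plus saturating MCL0020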
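Assay system: U2OS cells stably expressing human melanocortin 4 receptor (MC4R) / Dosing: 6.5 µM / Timing: compound 30 min, challenge 1 h, detection 1 h / Measured by: Eu-cAMP/anti-cAMP TR-FRET, emission 671 nm / Replicates: singlicate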
ANO1 activ: activates or potentiates the mouse TMEM16A chloride channel. HEK293 TMEM16A/YFP-H148Q/I152L, iodide quench fluorescence; hits give low values. B-score at 10 µM. Q8BHY3. AID 623877. 340,000 compounds, 0.3% hits;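 active means fluorescence-ratio B-score plate-corrected deviation score at least 3 library SD below zero, with starting fluorescence score within 5 deviations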;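 further: channel opened by trigger with iodide after compound preincubation; score built on the fluorescence ratio of max minus min over baseline; more negative score means more quench and so TMEM16A activation or potentiation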
TMEM16A reconf: TMEM16A (mouse) chloride channel inhibition, re-confirmation | shares compounds with ANO1 block | HEK293 TMEM16A/YFP-H148Q, iodide quench fluorescence; ionomycin added to raise cell calcium | inhibition, % at 10 µM | 2,300 compounds, 39% hits;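 active means mean duplicate percent inhibition, scaled so buffer wells are 0 and the reference blocker 100, over three buffer SD above buffer mean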
HEK293 Ca mobil: alters calcium mobilization in TMEM16A HEK293 cells, counter-screen; 2,300 compounds, 2% hits; shares compounds with ANO1 block; calcium response (% of ionomycin), % at 10 µM; AID 652231; TMEM16A/YFP HEK293, Fluo4 calcium mobilization;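 active means duplicate-averaged calcium signal over 20% of the ionomycin maximum, relative to buffer baseline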;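 further: each well's signal is peak minus trough fluorescence divided by its pre-addition baseline; 0% = buffer wells and 100% = ionomycin wells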
YFP-HEK293 quench: parental YFP-HEK293 iodide quench counter-screen activity. YFP ratio F(max-min)/F0 at 10 µM. 2,300 tested, under 10 active. ionomycin. shares compounds with ANO1 block;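 active means yellow fluorescent protein signal ratio exceeding the buffer control mean by over 5 SD of those controls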;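 further: ratio is mean of duplicate wells from kinetic YFP trace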
ClC-1 rat inh: selectivity of TMEM16A inhibitors: inhibition of rat ClC-1 chloride channel; shares compounds with ANO1 block; CHO ClC-1-YFP, iodide influx fluorescence quench; iodide control reads 0, buffer control 100; ratio percent, % at 10 µM; 2,300 tested, under 10 active;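 active means duplicate-mean ratio percent above the mean of iodide-only control wells, which defines zero, plus 5 of their SD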;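 further: higher percent means stronger block of ClC-1 iodide influx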
Target sequence (P35524 whole entry, looked up): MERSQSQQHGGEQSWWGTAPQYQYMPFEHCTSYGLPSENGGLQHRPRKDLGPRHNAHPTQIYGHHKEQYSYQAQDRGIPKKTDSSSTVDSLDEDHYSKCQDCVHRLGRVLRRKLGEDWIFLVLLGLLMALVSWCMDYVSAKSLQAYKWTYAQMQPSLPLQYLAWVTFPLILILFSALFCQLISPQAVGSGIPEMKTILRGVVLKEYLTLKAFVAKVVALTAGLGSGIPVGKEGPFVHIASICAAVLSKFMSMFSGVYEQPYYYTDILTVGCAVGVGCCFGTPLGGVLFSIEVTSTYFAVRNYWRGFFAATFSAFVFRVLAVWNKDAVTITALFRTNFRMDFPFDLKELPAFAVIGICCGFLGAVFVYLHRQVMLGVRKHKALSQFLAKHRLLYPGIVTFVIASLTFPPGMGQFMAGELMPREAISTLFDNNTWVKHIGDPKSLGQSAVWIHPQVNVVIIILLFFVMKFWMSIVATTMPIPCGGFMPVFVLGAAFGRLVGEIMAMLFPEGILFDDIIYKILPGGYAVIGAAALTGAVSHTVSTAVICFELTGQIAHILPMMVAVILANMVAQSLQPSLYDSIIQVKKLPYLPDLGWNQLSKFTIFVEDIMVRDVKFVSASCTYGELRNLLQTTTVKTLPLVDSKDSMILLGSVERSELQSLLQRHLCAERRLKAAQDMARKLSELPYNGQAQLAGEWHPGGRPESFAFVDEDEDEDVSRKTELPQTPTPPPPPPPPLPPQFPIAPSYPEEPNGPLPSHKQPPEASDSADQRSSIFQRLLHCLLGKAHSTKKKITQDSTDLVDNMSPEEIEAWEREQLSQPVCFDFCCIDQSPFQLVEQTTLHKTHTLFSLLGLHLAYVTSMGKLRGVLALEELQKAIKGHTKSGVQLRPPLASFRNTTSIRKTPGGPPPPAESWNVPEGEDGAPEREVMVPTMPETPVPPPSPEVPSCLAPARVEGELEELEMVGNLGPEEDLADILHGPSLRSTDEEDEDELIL
* hit, by the source's call; i = inactive; . = not tested or not shown.

SMILES	ANO1 block	m5-HT2A agonist	beta cell repl	MC4R barr agon	MC4R antagonist	ANO1 activ	TMEM16A reconf	HEK293 Ca mobil	YFP-HEK293 quench	ClC-1 rat inh
c1ccc(Nc2nc(NCC3CCCO3)c3ccccc3n2)cc1 (centres undefined)	100*	-8	-3	-3	27	i	i	i	-1.1	-14
CCOc1cc(C(=O)Nc2cc(C)ccn2)cc(OCC)c1OCC	100*	0	3	1	5	i	i	i	-1.4	-2
O=C(NC(Cc1c[nH]c2ccccc12)C(=O)N1CCOCC1)c1cccs1 (centres undefined)	i	4	0	-1	9	i	.	.	.	.
COc1cccc(OC)c1-c1nn2c(-c3ccccc3Cl)nnc2s1	i	-3	-1	-2	-15	i	i	i	-1	-10
COc1ccc(-c2csc(NC(=O)Cc3ccccc3F)n2)cc1OC	100*	4	-3	-2	5	i	i	i	-0.84	0
CSc1ccc(CN(C)C(=O)CNC(=O)c2ccc3c(c2)OCO3)cc1	i	0	-4	-4	4	i	.	.	.	.
Cc1cc(C)n2nc(C(=O)OCC(=O)Nc3ccc(F)cc3F)nc2n1	i	-3	7	-2	4	i	.	.	.	.
CCOC(=O)C1(N(CC)CC)Sc2cc(C)ccc2NC1=O (centres undefined)	i	1	1	1	12	i	.	.	.	.
C[C@H](O)C(=O)C1=Nc2c(nc(N)[nH]c2=O)NC1	i	6	-1	0	-3	i	37%*	89%*	-0.53	-2
COc1cccc(C(=O)Nc2nc(-c3ccncc3)cs2)c1	i	6	-3	2	12	i	.	.	.	.
COc1ccc(NC(=O)C2(C)CCN2C2Cc3ccccc3C2)cc1OC (centres undefined)	.	-5	.	-2	-7	.	.	.	.	.
COc1ccc(N2C(=NC(=O)C3CCCCC3)SC3CS(=O)(=O)CC32)cc1Cl (centres undefined)	i	11	0	-1	11	i	.	.	.	.
CCCCN(Cc1cc2cc(OC)ccc2[nH]c1=O)S(=O)(=O)c1ccc(C)cc1	25*	-3	-5	3	8	i	29%*	i	-0.64	-18
CCc1ccc2c(CN(CC)Cc3nc4ccccc4c(=O)[nH]3)cc(=O)oc2c1	25*	1	1	0	-18	i	i	i	-0.93	1
N#CCCN(Cc1ccccc1)C(=O)CCC(=O)c1ccc(F)cc1	.	-2	.	0	-1	.	.	.	.	.
CCc1ccccc1NC(=O)CCS(=O)(=O)c1ccc(Br)cc1	i	1	-5	-2	0	i	i	i	-0.97	-6
C=CCC[C@H](Cc1ccc(F)cc1)C(=O)OC[C@@H](NC(=O)[C@H](CC=C)CC(=O)NCCO)c1ccccc1	.	8	-3	0	4	i	.	.	.	.
Cc1ccc([C@@H]2CC=C(C(=O)O)[C@H](c3ccc(Cl)cc3)N2S(=O)(=O)c2ccc(C)cc2)cc1	25*	3	-5	0	7	i	16%*	i	-1	-3
CCCSc1oc(-c2ccco2)nc1S(=O)(=O)c1ccc(C)cc1	25*	-3	-2	4	1	i	i	i	-1	-10
COc1ccc([C@H]2C(C(=O)O)=C[C@@H](CC3CCCC3)N2S(=O)(=O)c2ccc(C)cc2)cc1OC	.	0	-3	0	1	.	.	.	.	.
CSc1nc2ccc(NS(=O)(=O)c3cccc(Cl)c3Cl)cc2s1	100*	-3	-4	-1	-1	i	62%*	i	-0.92	-16
Oc1c(C=Nc2cccnc2)sc2ccccc12	i	-3	-2	-1	-2	i	i	i	-1	-5
Cc1ccc(S(=O)(=O)Nc2ccc(Cl)cn2)cc1C	i	4	-4	-1	5	i	.	.	.	.
Cc1cc(SCCC(=O)O)nc2ccccc12	i	2	-3	2	6	i	.	.	.	.
O=C(c1noc2c1CSc1ccccc1-2)N1CCN(c2ccc(Cl)cc2)CC1	25*	-2	-3	-4	4	i	i	i	-1.2	-5
SMILES	ANO1 block	m5-HT2A agonist	beta cell repl	MC4R barr agon	MC4R antagonist	ANO1 activ	TMEM16A reconf	HEK293 Ca mobil	YFP-HEK293 quench	ClC-1 rat inh
CCN(CC)CCNC(=O)CS(=O)Cc1nc(-c2ccc(C)cc2)oc1C (centres undefined)	i	1	2	-2	3	i	i	i	-0.92	-8
CC(C)(Oc1ccc(Cl)cc1)C(=O)OCn1nnc2ccccc2c1=O	100*	-1	6	3	2	i	i	32%*	-1.1	-1
C/C(=N\Nc1ccc(C(=O)O)cc1)c1ccc(-n2ccnc2)cc1	i	-4	-3	-2	-5	i	.	.	.	.
O=C(CN1C(=O)S/C(=C\c2ccccc2)C1=O)Nc1cc([N+](=O)[O-])ccc1O	100*	0	-1	-2	15	i	22%*	i	-1	-11
CC(C)(C)c1ccc(OCC(=O)NNC(=O)CCc2ccccc2)cc1	i	-4	-3	-4	-3	i	.	.	.	.
CCOC(=O)c1c(C)n(CC(COC(C)=O)OC(C)=O)c2ccc(OC(C)=O)cc12 (centres undefined)	25*	2	3	1	4	i	i	i	-1.2	-16
O=C(CN1CCc2ccccc2C1)Nc1ccccc1C(=O)NC1CC1	.	-3	0	-1	-3	i	.	.	.	.
O=S(=O)(NC1CCCCC1Nc1ccc(Cl)cc1)c1ccccc1 (centres undefined)	25*	-5	-1	4	5	i	i	i	-1.1	-10
CC(=O)c1ccc(NC(=O)N2CCN(c3ccc(C)cc3)C(C)C2)cc1 (centres undefined)	25*	-2	7	-5	7	i	i	i	-0.88	-4
Cc1occc1C(=O)N/N=C/C=C/c1ccc(N(C)C)cc1	i	-5	4	-1	-9	i	i	i	-1.1	-8
O=c1c2cc(Br)ccc2nc(-c2ccc(Cl)cc2)n1O	25*	8	.	-1	3	i	39%*	110%*	-0.87	-6

Screening data (PubChem BioAssay)
